Shown are actives, neighbours in structure and some others; about 2.6% of the full set was active somewhere.
RAM network inh: inhibitors of the yeast RAM network; 190,000 tested, 1.8% active; AID 868; inhibition, % at 50 µM; S. cerevisiae dse1pr::URA3 reporter, 5-FOA growth OD615, 2 d; analog-sensitive cbk1-as2 kinase mutant strain;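 active = inhibition above a set limit, 3 SD over mean compound inhibition, cut at about 8.4% in these data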;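 also: inhibition rescues growth on 5-FOA so higher OD means more RAM inhibition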
Yeast life ext: yeast lifespan extension | S. cerevisiae growth with nicotinamide, OD615; deaD strain in restrictive glucose medium | inhibition of the nicotinamide effect, % at 10 µM | 130,000 tested, 0.68% active | AID 775;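 active = inhibition above a set limit, placed 3 SD over the median of all compounds, cut at about 26% in these data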
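Buffer or medium: CSMM-D glucose medium, restrictive; test system: modified budding yeast, DeaD strain; compound: single dose 10 µM compound, 0.25% DMSO; schedule: culture preincubation 4 h, compound exposure 48 h, both 30 °C; detection: optical density (absorbance) at 615 nm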
Yeast growth inh: reduces growth of yeast BB579 in restrictive medium. 140,000 tested, 0.51% active. inhibition, % at 10 µM. AID 804. S. cerevisiae BB579 growth, OD615, 48 h;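 active = inhibition above a set limit, 3 SD over the mean compound inhibition, cut at about 44% in these data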
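Assay system: S. cerevisiae DeaD strain BB579 yeast. Medium: CSMM-D restrictive synthetic medium containing dextrose (glucose). Times: 4 h cell preincubation, 48 h compound exposure, 30 °C humidified. Signal: OD615 turbidity measurement. Benchmarks: positive control amphotericin B 10 µg/mL.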
A number is an active result; – = inactive; · = not tested or not shown.

SMILES | RAM network inh | Yeast life ext | Yeast growth inh
CCOC(=O)C(C)(C)NS(=O)(=O)c1ccc(Cl)c([N+](=O)[O-])c1 | – | – | –
O=C(CN1CCN(c2ncc(C(F)(F)F)cc2Cl)CC1)NCCNc1ncc(C(F)(F)F)cc1Cl | – | – | 93
CCOC(=O)/C(=C/c1ccc(OC(=O)c2ccccc2)cc1)C(C)=O | – | 32.6 | –
CCOc1ccc(NC(=O)c2cn(-c3ccc(OCC)cc3)c(=O)c3cc(OC)c(OC)cc23)cc1 | – | – | –
Cc1cccc(C(=O)OCC(=O)NC(C)CCc2ccccc2)c1 (stereo unspecified) | 10 | · | ·
CCn1ncc(C2=NOC(C(=O)Nc3c(C)n(C)n(-c4ccccc4)c3=O)C2)c1C (stereo unspecified) | – | – | 48
O=C1CC(=O)N(c2ccccc2)c2ccccc21 | – | – | –
CC(C)CCN1CCN(Cc2ccc(C#CCCO)cc2)CC1CCO (stereo unspecified) | – | · | ·
c1ccc(-c2noc(CC3CCCCC3)n2)nc1 | – | · | ·
O=C(CCCc1nc2ccccc2s1)Nc1ccc(N2CCOCC2)cc1 | – | · | ·
CC(C)C1Nc2ccc(C(=O)O)cc2C2C=CCC21 (stereo unspecified) | – | · | ·
Cc1ccccc1NC(=O)CSc1nc(COc2ccccc2)nc2ccccc12 | 9.7 | – | –
COC(=O)c1nn(-c2ccccc2)c(Sc2ccc(Cl)cc2)c1/C=N/O | – | – | –
CC1=NN(C(=O)c2ccc(Cn3nc(C)cc3C)o2)C(O)(C(F)(F)F)C1 (stereo unspecified) | – | – | –
CN1C(=O)CSC1=NC12CC3CC(CC(C3)C1)C2 | – | 53.1 | –
COc1ccc(NC2=C3CC(C)CC=C3N(c3ccc(OC)cc3)C2=O)cc1 (stereo unspecified) | – | · | ·
O=C(CSCc1ccco1)Nc1cc(C(F)(F)F)ccc1N1CCOCC1 | 9.1 | – | –
CC1=CC(=O)c2ccccc2C1=O | – | – | 68
Cc1ccc(NS(=O)(=O)c2cc(C(=O)NCCSc3ccc(C)cc3)ccc2C)cc1 | – | – | –
COc1cc(-n2c(=O)c3ccccc3n(CC(=O)c3ccccc3)c2=O)cc(OC)c1OC | – | · | ·
CCOC(=O)c1cc(CC)sc1/N=C/C1C(=O)CCCC1=O | – | · | ·
COc1ccc(/C=N/Nc2cn[nH]c(=O)c2Cl)cc1 | – | · | ·
O=C(Cn1c(=O)oc2cc(S(=O)(=O)N3CCCCCC3)ccc21)NC1CCCCC1 | 8.8 | – | –
CCc1ccc(/C=C/C(=O)C2C(=O)c3ccccc3C2=O)cc1 | 9.1 | – | –
CCCCC1C(=O)N(c2ccccc2)N(c2ccccc2)C1=O | – | 28 | –
SMILES | RAM network inh | Yeast life ext | Yeast growth inh
Cc1cc(NC(c2cccnc2)c2ccc3cccnc3c2O)no1 (stereo unspecified) | – | – | –
CSc1ccc(S(=O)(=O)Nc2ccc(OCC(=O)N3CCOCC3)cc2)cc1 | – | · | ·
O=C(O)C1C2CCC(O2)C1C(=O)Nc1ccc(O)cc1 (stereo unspecified) | – | – | –
COc1cc2c(cc1NC(=O)CSc1ccc(C)cc1)oc1ccccc12 | – | – | –
CCOC(=O)c1sc2nc(CSc3ccccc3)nc(NCCN(C)C)c2c1C | – | · | ·
COc1ccccc1C1C(C#N)=C(N)N(c2cccnc2)C2=C1C(=O)CC(C)(C)C2 (stereo unspecified) | – | – | –
COc1cc(CC(C#N)(CO)c2nc3ccccc3[nH]2)ccc1OC(F)F (stereo unspecified) | – | – | –
CCCCOc1ccccc1NC(=O)CC1SC(=NCC)N(CC)C1=O (stereo unspecified) | – | – | –
Cc1ccc(C(=O)N/C(=C\c2ccccc2)C(=O)NCc2cccnc2)cc1 | – | · | ·
CC1CCCCN1S(=O)(=O)c1coc(C(N)=O)c1 (stereo unspecified) | – | – | 45.0
CCn1ncc(C2=NOC(C(=O)NCc3ccccc3)C2)c1C (stereo unspecified) | – | – | –
COc1ccc(C(C)=O)cc1COc1ccc([N+](=O)[O-])c(C)c1 | 8.6 | · | ·
CCCCNC(=O)/C=C/c1ccc(OC)c(Br)c1 | 9.6 | – | –
CCOc1ccc(NC(=S)N2CCN(CCN3C(=O)c4cccc5cccc(c45)C3=O)CC2)cc1 | – | · | ·
Cc1cc(OCc2nnc(SC(C)C(=O)O)n2Cc2ccccc2)ccc1Cl (stereo unspecified) | – | · | ·
C=CC[n+]1c(-c2ccc(Cl)cc2Cl)csc1Nc1ccc(NC(C)=O)cc1 | – | · | ·
O=C(/C=C/c1ccc(Cl)cc1Cl)N1CCN(c2ccccc2[N+](=O)[O-])CC1 | 8.6 | – | –
CCc1ccc(/C=C2\Oc3cc(OS(C)(=O)=O)ccc3C2=O)cc1 | 8.5 | – | –
COc1cccc(NC(=O)CSc2nnc(-c3cc(C)n(-c4ccccc4)c3C)o2)c1 | 9.3 | – | –
CCc1c(O)cc(=O)n(-c2ccccc2)c1-c1ccccc1 | – | – | –
CC1Cn2c(nc(=O)c3c2NCN(CCc2ccccc2)C3)S1 (stereo unspecified) | – | · | ·
CC(NCC(=O)Nc1cc(S(=O)(=O)N2CCCCCC2)ccc1Cl)c1ccccc1 (stereo unspecified) | – | · | ·
C/C(=N\NC(=O)C1CC1)c1cccs1 | – | 27 | –
Cc1ccc(NC(=O)CCC(=O)NNC(=O)C(c2ccccc2)c2ccccc2)c(C)c1 | – | – | –
Cc1ccc(-c2nc3sc(C(N)=O)c(N)c3c3c2CCCC3)cc1 | – | – | 46
SMILES | RAM network inh | Yeast life ext | Yeast growth inh
Cc1ccc(Nc2nc(N3CCN(C)CC3)nc(N)c2[N+](=O)[O-])cc1C | – | – | –
CC(=O)n1nc(-c2ccccc2)nc1NCc1ccc(F)cc1 | – | – | –
CCCCn1c(=O)c2c(O)cc(=O)oc2c2ccccc21 | – | 43 | –
COCC(=O)OCC(=O)Nc1ccccc1-c1ccccc1 | – | · | ·
O=C(Cc1ccc(Cl)cc1Cl)Nc1ccc(OC(F)F)c(Cl)c1 | – | – | –
O=C1CNC(=O)/C1=C\c1ccc(O)cc1 | – | – | –
Cc1cc(C)nc(NS(=O)(=O)c2ccc(NC(=O)c3cccs3)cc2)n1 | – | – | –
CC(C)N1CCN(Cc2coc3ccccc3c2=O)CC1CCO (stereo unspecified) | – | · | ·
O=C(CSc1nnc2ccccn12)N1CCc2ccccc2C1 | – | – | –
Cc1cc([N+](=O)[O-])ccc1NCc1ccccc1 | – | – | –
CCOC(=O)c1c(NC(=O)CSc2ncnc3ccccc23)sc(C)c1C | 8.9 | – | –
Cc1cc(N2C(=O)C(=O)/C(=C(/O)c3ccc(F)cc3)C2c2cccc(Br)c2)no1 (stereo unspecified) | – | – | –
COC(=O)C1C(=O)C(C(=O)/C=C/c2ccccc2)C(=O)CC1(C)C (stereo unspecified) | – | · | ·
Cc1ccc(C(=O)NN(CCC(=O)NC(C)(C)C)C2=NS(=O)(=O)c3ccccc32)cc1 | 9.6 | – | –
O=C(c1ccccc1)c1ccc2nc(-c3ccc(NC(=O)c4ccccc4Br)cc3)[nH]c2c1 | 8.7 | – | –
CC1CCN(c2nc3ccccc3nc2C(C#N)C(=O)OC2CCCCC2)CC1 (stereo unspecified) | – | – | –
CCC1=NN(C(=O)CCc2ccc3c(c2)OCO3)C(O)(C(F)(F)F)C1 (stereo unspecified) | – | · | ·
CCOc1cccc(C(=O)Nc2ccc(N3CCN(S(C)(=O)=O)CC3)cc2)c1 | – | – | –
CC(=O)N(C(C)=O)N1C(=O)c2cccc3c(N4CCOCC4)ccc(c23)C1=O | – | · | ·
COC(=O)c1sc(=S)n(-c2cc(F)ccc2F)c1N | – | – | –
Cn1c(=O)[nH]c(=O)c2c1nc(N1CCCCC1)n2CC(O)CN1CCCCC1 (stereo unspecified) | – | 45 | –
Cc1cc(N2CCC(C(=O)NC3CC3)CC2)nc(-c2ccccc2)n1 | – | – | –
COc1cccc(-c2ccc(C#N)c(OC(=O)c3ccc(Cl)cc3)n2)c1 | – | – | –
CC(=O)c1c(C(C)=O)c(C)n(C(c2ccccc2)c2ccccc2)c1C | – | · | ·
Oc1ccc2ccccc2c1/C=N/c1nccs1 | – | 75 | –
